Article PMC8958324 (iScience, 2022)

Key:
[1] = target: Rho F212A (Bos taurus, UniProt P02699, F212A); assay: Trp-based FRET assay, ATR release kinetics; type: binding, bovine
Outline: (§1)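 ATR release runs on HEK293F-expressed, 1D4-immunopurified mutant bovine rhodopsin at 0.25–0.30 μm in 1% POPC/1% CHAPS bicelles, pH 6.0. Release is followed as recovery of Trp fluorescence (ex 295, em 330 nm), the inverse of retinal-induced quenching, integrated for 2 s every 30 s. Traces are fitted to a single exponential to give koff, reported as mean ± STD of ≥3 trials.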

[2] = target: Rho A269F (Bos taurus, UniProt P02699, A269F); assay: Trp-based FRET assay, ATR release kinetics; type: binding, bovine
Outline: as §1

[3] = target: T1, Rho I189P (Bos taurus, UniProt P02699, I189P); assay: Trp-based FRET assay, ATR release kinetics; type: binding, bovine; settings: I189P vs I189, TM5 single vs TM5/I189P double mutants, koff Trp
Outline: as §1

[4] = target: T2, Rho T94I (Bos taurus, UniProt P02699, T94I); assay: Trp-based FRET assay, ATR release kinetics; type: binding, bovine
Outline: as §1

[5] = target: T1, Rho I189P; assay: Trp-based FRET assay, 11CR entry kinetics; type: binding, bovine; settings: I189P vs I189, TM5 single vs TM5/I189P double mutants, kon Trp
Outline: (§2)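 Mutant bovine opsin is expressed in HEK293F cells, regenerated with 5 μm 11CR overnight at 4°C, then 1D4-immunopurified in DDM and C9-peptide eluted. Receptor at 0.25–0.30 μm is diluted into 1% POPC/1% CHAPS bicelles, pH 6.0, stirred in a temperature-controlled cuvette, with 11CR at 0.5–30 μm final. Trp quenching (ex 295, em 330 nm) is fitted pseudo-first-order; k2 = kobs/[retinal]. Data are mean ± STD of ≥3 trials.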

[6] = target: S144-Alexa488 Rho F212A (Bos taurus, UniProt P02699, F212A/S144F); assay: Alexa488-based FRET assay, 11CR entry kinetics; type: binding, bovine; settings: F212A vs wt; Eyring plot
Outline: (§3)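 Bovine opsin bearing S144azF is expressed in HEK293F cells with 1 mm azF for 96 h and regenerated with 11CR. It is purified by 1D4 immunopurification in DDM and labelled on resin with 50 μm Alexa488-DIBO for 18 h at 25°C. Labelled receptor (5–50 nm) sits in 1% POPC/1% CHAPS bicelles, pH 6.0, with 0.5–30 μm 11CR. Fluorescence (ex 488, em 520 nm) decay gives kobs; kon = kobs/[retinal], measured across temperatures for Eyring plots; mean ± STD.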

[7] = system: opsin; settings: 11CR binding with opsin; ref Tian et al., 2017a; cited from earlier work
[8] = target: S144-Alexa488 Rho F208W (Bos taurus, UniProt P02699, F208W/S144F); assay: Alexa488-based FRET assay, 11CR entry kinetics; type: binding, bovine; settings: F208W vs wt; Eyring plot
Outline: as §3

[9] = target: T2, Rho T94I; assay: Trp-based FRET assay, 11CR entry kinetics; type: binding, bovine
Outline: as §2

[10] = target: Rho A269Y (Bos taurus, UniProt P02699, A269Y); assay: regeneration with 11CR; type: binding, bovine; settings: 11CR 15 μM, over 48 h
[11] = target: Rho A269W (Bos taurus, UniProt P02699, A269W); assay: regeneration with 11CR; type: binding, bovine; settings: expressed at very low level
[12] = target: Rho F212W (Bos taurus, UniProt P02699, F212W); assay: Trp-based FRET assay, 11CR entry kinetics; type: binding, bovine
Outline: as §2

Row | SMILES | ATR exit kinetics normalized to the wt Rho [1] | ATR exit kinetics normalized to the wt Rho [2] | reduction of activation free energy Δ‡Goff by I189P [3] [kcal/mol] | ATR release kinetics (relative to wt) [4] | reduction of activation free energy Δ‡Gon by I189P [5] [kcal/mol] | reduction of activation enthalpy (Δ‡H) of 11CR entry [6] [kcal/mol] | activation barrier Δ‡Gon [7] [kcal/mol] | increase of activation enthalpy (Δ‡H) of 11CR entry [8] [kcal/mol] | 11CR entry kinetics (relative to wt) [9] | regeneration with 11CR [10] | regeneration with 11CR [11] | 11CR entry kinetics normalized to the wt Rho [12]
1 | CC1=C(/C=C/C(C)=C/C=C/C(C)=C/C=O)C(C)(C)CCC1 [ATR, all-trans-retinal] | 2.82 ± 1.0 | 0.91 ± 0.07 | 1.6 ± 0.8 | 0.17 ± 0.02 | – | – | – | – | – | – | – | –
2 | CC1=C(/C=C/C(C)=C/C=C/C(C)=C/C=O)C(C)(C)CCC1 [11CR, 11-cis-retinal] | – | – | – | – | 1.6 ± 0.3 | 3.7 ± 1.6 | 13.5 | 4.8 ± 3.1 | 0.80 ± 0.04 | could not be regenerated | failed to regenerate | 0.043 ± 0.022
